# PLC-beta3 inh: human PLC-beta3 inhibitors, primary screen, biochemical, fluorescence; 1-phosphatidylinositol 4,5-bisphosphate phosphodiesterase beta-3 (Homo sapiens), Q01970; Purified PLC-beta3, fluorogenic substrate; inhibition, % at 12.2 µM; AID 720704, 2013; 0.18% of 370,000 active; in the data active means inhibition above about 11%;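 further: 0% = median of compound wells on plate and 100% = full blocker control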
# PLCg1 inh: PLC-gamma1 enzyme inhibitors, primary screen, biochemical, fluorescence, purified enzyme; 1-phosphatidylinositol 4,5-bisphosphate phosphodiesterase gamma-1 (Homo sapiens), P19174; fluorogenic substrate; inhibition, % at 12.2 µM; 0.84% of 370,000 active
# DDE Tn6 FP inh: inhibitors of Tn6 peptide binding to fibrin DD(E), primary screen, biochemical, fluorescence polarization, human fibrin, Tn6 probe; inhibition, % at 8.3 µM; Fibrinogen beta chain (Homo sapiens), P02675; Fibrin DD(E) TRITC-Tn6 fluorescence polarization displacement; AID 720509, 2013; 0.21% of 370,000 active;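 active means inhibition above a per-campaign cutoff: mean of compounds within control limits plus 3 SD, cut at about 15% in these data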;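 further: 0% = median of all compound wells on the plate and 100% = blocking peptide control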
# DDE Tn7 FP inh: inhibitors of Tn7 peptide binding to fibrin DD(E), primary screen, biochemical, fluorescence polarization, human fibrin, Tn7 probe. FP displacement of FITC-Tn7 peptide from fibrin DD(E); 0% = median of compound wells per plate. inhibition, % at 8.3 µM. Fibrinogen beta chain (Homo sapiens), P02675. AID 720508, 2013. 0.13% of 370,000 active;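 active means inhibition above the mean of compounds falling within the control limits plus 3 SD of them, cut at about 14% in these data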;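 further: 0% = plate median of compound wells and 100% = 10 µM Aha-Tn7 peptide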
#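 Assay system: Human fibrin DD(E) protein | Medium: Tris buffer with calcium and detergent, pH 7.8 | Reagent: 0.1 µM fluorescent Tn7 | Compound dosing: Single point at 8.3 µM | Times: 10 min preincubation, 3 h with tracer, room temperature | Detection: Fluorescence polarization of the labelled Tn7 tracer | Controls: Aha-Tn7 high control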
# DNA FID counter: compounds displacing fluorescent DNA intercalator, primary screen, artefact control for HCV NS3 helicase inhibitor project, biochemical, FID fluorescence. DNA fluorescent intercalator displacement. inhibition, % at 7.9 µM. 0.17% of 290,000 active. AID 1845, 2009; in the data active means inhibition above about 37%;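 further: 0% = vehicle and 100% = reference compound; higher means more ethidium bromide displaced from hairpin DNA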
# PLCg1 ctr: PLC-gamma1 enzyme inhibitors, counter-screen for PLC-beta3 inhibitor project, biochemical, fluorescence; shares compounds with PLCg1 inh; purified PLC-gamma1, fluorogenic substrate; inhibition, % at 12.3 µM; 3.1% of 3,300 active
# PLCbeta3 conf: PLC-beta3 inhibitor confirmation, biochemical, fluorescence, purified enzyme; shares compounds with PLCg1 inh; fluorogenic substrate fluorescence; inhibition, % at 12.3 µM; 1% of 3,300 active; AID 743261, 2014; in the data active means inhibition above about 11%
# * = called active by the depositor; i = inactive; · = not tested or not shown. Rows were chosen to be rich in hits. Some 1.4% of all compounds tested hit in one or more screens of this group. Unless noted, no stated cut-off is given here; in the data, active means inhibition above about 9.5%; inactive means the rest.
SMILES,PLC-beta3 inh,PLCg1 inh,DDE Tn6 FP inh,DDE Tn7 FP inh,DNA FID counter,PLCg1 ctr,PLCbeta3 conf
CCCNC(=O)c1cc(C2CCCN(S(=O)(=O)c3cccc4cccnc34)C2)on1 (configuration not stated),3,2,-5,-11,·,·,·
Cc1ccc(-c2nnc(SCC(=O)NC3CCCC3)n2C)cc1,-10,11*,-3,1,-11,-9,-2
Cc1ccccc1-n1ccnc1SCC(=O)O,12*,8,-6,0,-2,-4,-5
C=CC[C@@H](CC(=O)N[C@H](CO)Cc1ccccc1)C(=O)N[C@@H](COC(=O)[C@H](CC=C)CC(=O)OC(C)(C)C)Cc1ccccc1,4,9.5*,5,10,·,-7,1
O=C(O)c1cccc(NC(=O)c2ccccc2)c1,8,11*,-5,5,·,-2,1
Cc1ccc(C(=O)COC(=O)c2c(C)cc(=O)oc2C)cc1[N+](=O)[O-],12*,7,8,7,-5,-5,-2
Cc1cc(C)cc(NC(=O)CCNC(=O)c2ccc([N+](=O)[O-])cc2)c1,-3,10*,0,2,-3,-8,-6
O=C(CN1C(=O)COc2ccc(S(=O)(=O)N3CCCC3)cc21)N1CCCC1,-4,2,4,-10,-7,·,·
CCN(c1cccc(C(F)(F)F)c1)S(=O)(=O)c1ccc2c(c1)CCN2C(C)=O,5,14*,-1,0,-18,-9,-5
CCCNC(=O)C1(C)CCN(C(=O)c2ccc(C)c(F)c2)C1 (configuration not stated),12*,2,7,-5,·,-2,1
COc1ccc(S(=O)(=O)N2CCc3ccccc3C2)cc1C(=O)O,-2,1,-6,-4,-13,·,·
O[C@H](COc1ccccc1)CN1CCC(C(O)(c2ccccc2)c2ccccc2)CC1,12*,5,-2,-2,·,-4,-1
Cc1ccc(NC(=O)/C(C#N)=C/c2ccsc2)c(C)c1,11*,5,2,5,-5,-7,-3
C=CCN1C(=O)/C(=C/N(C)C)S/C1=N\S(=O)(=O)c1cccs1,12*,8,9,5,·,0,3
C/C(=C1/SC(N2CCOCC2)=NC1=O)c1ccc(Cl)cc1,3,2,5,-5,-6,·,·
O=C1NC(=S)S/C1=C\c1ccc(SCc2ccccc2)o1,-16,57*,3,9,-10,29*,-21
Cc1cccc(Oc2ccc(C(=O)NC3CCSC3=O)cn2)c1C (configuration not stated),15*,4,1,5,-12,-1,0
CCC(C)[C@H]1CNCCN1CC1(c2ccccc2)CC1 (some centres not stated),14*,8,-4,-3,·,-4,-6
COc1cc(NC(=O)CCCC(=O)OCC(F)(F)C(F)F)nc(OC)n1,-3,0,0,2,-8,·,·
O=C(c1cc(-c2ccccc2)nn1-c1ccccc1)N1CCN(S(=O)(=O)c2cccc(F)c2)CC1,-7,9.9*,3,4,·,-5,0
O=C1c2ccccc2C(=O)N1S(=O)(=O)c1ccccc1,-6,3,-4,2,2,·,·
CCN(c1cccc(C)c1)S(=O)(=O)c1ccc2c(c1)CCN2C(C)=O,0,3,10,0,-10,·,·
O=C(NCC1CCCO1)c1nnc(Cc2ccc(F)cc2)o1 (configuration not stated),7,11*,-1,4,-3,-9,-5
O=C1/C(=C/c2ccco2)SC(=S)N1c1cccnc1,-18,12*,3,2,-15,-1,-14
CCn1c(SCC(=O)Nc2nc(C)c(C)s2)nnc1-c1cccnc1,0,9.8*,-3,-4,-17,2,1
SMILES,PLC-beta3 inh,PLCg1 inh,DDE Tn6 FP inh,DDE Tn7 FP inh,DNA FID counter,PLCg1 ctr,PLCbeta3 conf
CC(C)n1ncc(C(N)=O)c1N,2,9.8*,0,0,-2,-3,3
COc1ccccc1-n1cnc(N)c1C(=O)c1ccccc1,4,12*,-12,2,-6,7,6
Cc1c(C(=O)NN)[nH]c2ccc([N+](=O)[O-])cc12,59*,1,-9,3,-2,-8,-2
Cc1cccc(-n2ccnc2SCC(=O)O)c1C,-6,0,6,-1,2,·,·
Cc1cccc(C(=O)NNC(=O)C2CCN(C(=O)OC(C)(C)C)CC2)c1,2,9.8*,-3,-10,-12,-9,-4
C#CCNC(=O)C[C@H]1C[C@@]2(C(=O)OC)C(=C[C@H](C(C)C)O[C@@H]2C2CC2)N(Cc2cccc3ccccc23)C1=O,-1,9.5*,-3,-2,·,-7,-2
COc1ccc(C(=O)CN2CCN(S(=O)(=O)c3cccc([N+](=O)[O-])c3)CC2)cc1OC,2,2,-2,-4,0,·,·
Cc1ccc2c(CN3CCC(C)CC3)cc(=O)oc2c1C,-14,1,1,-7,-10,·,·
CCCCNC(=O)C1(C)CCCCN1C(=O)c1csnn1 (configuration not stated),7,7,-3,0,·,·,·
COC(=O)[C@]12C[C@H](CC(=O)NCC3CCCCC3)C(=O)N(Cc3ccccc3)C1=C[C@H](C(C)C)O[C@@H]2C1CC1,12*,5,-2,-6,·,-1,-1
O=C(Nc1ccccc1C(=O)N1CCCCCC1)c1ccc(F)cc1,-4,2,-3,-1,-7,·,·
CC(C)(C)NC(=O)NC(=O)COc1ccc(Br)cc1Br,7,11*,-1,2,-8,-2,1
CC(=O)Nc1ccc(S(=O)(=O)NCc2nnnn2-c2ccc(Cl)cc2)cc1,-5,4,-3,-2,·,·,·
Cc1ccc(NC(=O)C[n+]2cc(-c3ccccc3)n3c2CCC3)cc1,-5,0,-6,9,15,·,·
O=C(C1CCCN1S(=O)(=O)c1ccc([N+](=O)[O-])cc1)N1CCc2ccccc2C1 (configuration not stated),4,1,-5,-4,·,·,·
O=CNc1ccc2c3c(cccc13)-c1ccccc1-2,i,i,3,-6,·,·,·

# Bioassay records as filed in PubChem.
